Assay results taken from ChEMBL document CHEMBL1151246, “New crinine-type alkaloids with inhibitory effect on induction of inducible nitric oxide synthase from Crinum yemense” (J Nat Prod, 2004).

Legend:
[1] = test system: Macrophage; experiment: Inhibition of LPS-induced NO production in ddY mouse macrophages at 100 uM after 20 hrs by Griess reagent assay relative to control; assay type: functional
Method in brief: (§1)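 Thioglycolate-elicited peritoneal macrophages from male ddY mice were precultured 1 h; nonadherent cells were washed off. Adherent cells (5 × 10⁵/well, RPMI 1640 with 5% FCS) were exposed 20 h to 10 μg/mL LPS with compound (1–100 μM, 0.5% DMSO final). Nitrite in the medium was measured with Griess reagent. Inhibition = (A−B)/(A−C) × 100 against LPS-only and unstimulated wells; IC50 was read graphically, N = 4, means ± SEM.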

[2] = test system: Macrophage; experiment: Inhibition of LPS-induced NO production in ddY mouse macrophages at 1 uM after 20 hrs by Griess reagent assay relative to control; assay type: functional; method in brief: as §1
[3] = test system: Macrophage; experiment: Inhibition of LPS-induced NO production in ddY mouse macrophages at 30 uM after 20 hrs by Griess reagent assay relative to control; assay type: functional; method in brief: as §1
[4] = test system: Macrophage; experiment: Inhibition of LPS-induced NO production in ddY mouse macrophages at 3 uM after 20 hrs by Griess reagent assay relative to control; assay type: functional; method in brief: as §1
[5] = test system: Macrophage; experiment: Inhibition of LPS-induced NO production in ddY mouse macrophages at 10 uM after 20 hrs by Griess reagent assay relative to control; assay type: functional; method in brief: as §1
[6] = test system: Macrophage; experiment: Inhibition of LPS-induced NO production in ddY mouse macrophages after 20 hrs by Griess reagent assay; assay type: functional, cell-based; method in brief: as §1

IC50 [6] | Structure (SMILES) | inhibition at 100 µM [1] | inhibition at 1 µM [2] | inhibition at 30 µM [3] | inhibition at 3 µM [4] | inhibition at 10 µM [5]
– | O[C@@H]1C=C[C@]23CCN(Cc4cc5c(cc42)OCO5)[C@H]3C1 [VITTATINE] | 42.4% | -0.2% | 13.1% | -12.5% | 7.1%
– | OC1c2cc3c(cc2[C@]24C=C[C@@H](O)C[C@@H]2N1C[C@H]4O)OCO3 (mixture of isomers) [YEMENINE C] | 31.3% | 9.7% | 18.3% | 1.6% | 0.5%
– | c1ccc2c(c1)ncc1cc3c(cc12)OCO3 [TRISPHAERIDINE] | 0.3% | -7.1% | -7% | -6.9% | -3.4%
24 µM | O[C@H]1C=C[C@]23c4cc5c(cc4CN(C[C@@H]2O)[C@H]3C1)OCO5 | 82% | 3.1% | 55.6% | 7.4% | 28.6%
7.4 µM | N=C(N)NCCSSCCNC(=N)N [GUANIDINOETHYLDISULFIDE] | 97.9% | 6.2% | 89.7% | 24.4% | 57.9%
4.9 µM | CC(=O)O[C@H]1C=C[C@]23c4cc5c(cc4CN(C[C@@H]2O)[C@H]3C1)OCO5 [YEMENINE A] | 98.5% | 10.4% | 93% | 38.1% | 69%
57 µM | CNC(=N)NCCC[C@H](N)C(=O)O [TILARGININE] | 63.1% | 5.9% | 34.1% | 10.3% | 15%
15 µM | O=C(/C=C/c1ccc(O)c(O)c1)OCCc1ccccc1 [CAFFEIC ACID PHENETHYL ESTER] | 99.6% | 3.8% | 93.7% | 1.4% | 68.2%

Structure (SMILES) | IC50 [6] | inhibition at 100 µM [1] | inhibition at 1 µM [2] | inhibition at 30 µM [3] | inhibition at 3 µM [4] | inhibition at 10 µM [5]
CO[C@H]1C=C[C@@]23c4cc5c(cc4CN(C[C@@H]2O)[C@H]3C1)OCO5 | 1.8 µM | 86.1% | 8.1% | 65.2% | 7.8% | 30.2%
CO[C@H]1C=C[C@]23c4cc5c(cc4C(O)N(C[C@H]2O)[C@H]3C1)OCO5 (mixture of isomers) | 5.4 µM | 69.5% | -11.2% | 30.3% | -23.1% | 6.3%
O[C@H]1[C@H]2c3cc4c(cc3CN3CCC(=C[C@@H]1O)[C@H]23)OCO4 [LYCORINE] | 2.5 µM | 91.4% | 0% | 54.4% | 2.8% | 20.6%
CO[C@H]1[C@@H](OC)C[C@H](C)[C@@H](OC)C2=CC(=O)C=C(NC(=O)/C(C)=C/C=C/[C@H](OC)[C@@H](OC(N)=O)/C(C)=C/[C@@H]1C)C2=O [HERBIMYCIN] | 0.094 µM | – | 48% | – | 77% | –
